{"source": "ChEMBL document CHEMBL1154900", "about": "“Modified phenazines from an Indonesian Streptomyces sp” (2010)", "key": {"Staphylococcus aureus [1]": {"test_system": "Staphylococcus aureus", "test": "Antibacterial activity against Staphylococcus aureus at 24 ug/disk by agar diffusion method", "type": "functional", "summary_of_the_method": "(§1)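 Disk agar diffusion screen. Each sample was loaded per disk at the stated amount, either 14 µg/disk or 24 and 56 µg/disk. All six organisms were tested in one panel: S. aureus, B. subtilis, E. coli, P. aeruginosa, the fungus M. miehei and the yeast C. albicans.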"}, "Bacillus subtilis [2]": {"test_system": "Bacillus subtilis", "test": "Antibacterial activity against Bacillus subtilis at 24 ug/disk by agar diffusion method", "type": "functional, organism-based", "summary_of_the_method": "as §1"}, "Escherichia coli [3]": {"test_system": "Escherichia coli", "test": "Antibacterial activity against Escherichia coli at 24 ug/disk by agar diffusion method", "type": "functional, organism-based", "summary_of_the_method": "as §1"}, "Pseudomonas aeruginosa [4]": {"test_system": "Pseudomonas aeruginosa", "test": "Antibacterial activity against Pseudomonas aeruginosa at 24 ug/disk by agar diffusion method", "type": "functional, organism-based", "summary_of_the_method": "as §1"}, "Rhizomucor miehei [5]": {"test_system": "Rhizomucor miehei", "test": "Antifungal activity against Mucor miehei at 24 ug/disk by agar diffusion method", "type": "functional, organism-based", "summary_of_the_method": "as §1"}, "Candida albicans [6]": {"test_system": "Candida albicans", "test": "Antifungal activity against Candida albicans at 24 ug/disk by agar diffusion method", "type": "functional, organism-based", "summary_of_the_method": "as §1"}, "Staphylococcus aureus [7]": {"test_system": "Staphylococcus aureus", "test": "Antibacterial activity against Staphylococcus aureus at 56 ug/disk by agar diffusion method", "type": "functional, organism-based", "summary_of_the_method": "as §1"}, "Bacillus subtilis [8]": {"test_system": "Bacillus subtilis", "test": "Antibacterial activity against Bacillus subtilis at 56 ug/disk by agar diffusion method", "type": "functional, organism-based", "summary_of_the_method": "as §1"}, "Escherichia coli [9]": {"test_system": "Escherichia coli", "test": "Antibacterial activity against Escherichia coli at 56 ug/disk by agar diffusion method", "type": "functional, organism-based", "summary_of_the_method": "as §1"}, "Pseudomonas aeruginosa [10]": {"test_system": "Pseudomonas aeruginosa", "test": "Antibacterial activity against Pseudomonas aeruginosa at 56 ug/disk by agar diffusion method", "type": "functional, organism-based", "summary_of_the_method": "as §1"}, "Rhizomucor miehei [11]": {"test_system": "Rhizomucor miehei", "test": "Antifungal activity against Mucor miehei at 56 ug/disk by agar diffusion method", "type": "functional, organism-based", "summary_of_the_method": "as §1"}, "Candida albicans [12]": {"test_system": "Candida albicans", "test": "Antifungal activity against Candida albicans at 56 ug/disk by agar diffusion method", "type": "functional, organism-based", "summary_of_the_method": "as §1"}}, "note": "Active and inactive are the calls of the source. The rule behind the calls is not given here.", "data": [{"compound": "CCC(=O)C(C)C(=O)C1(C)Cc2ccc(OC)c3c2N(C1=O)c1cccc(C(=O)O)c1N3", "note": "(centres undefined)", "values": [{"measurement": "Activity", "setting": "Staphylococcus aureus [1]", "result": "inactive"}, {"measurement": "Activity", "setting": "Bacillus subtilis [2]", "result": "inactive"}, {"measurement": "Activity", "setting": "Escherichia coli [3]", "result": "inactive"}, {"measurement": "Activity", "setting": "Pseudomonas aeruginosa [4]", "result": "inactive"}, {"measurement": "Activity", "setting": "Rhizomucor miehei [5]", "result": "inactive"}, {"measurement": "Activity", "setting": "Candida albicans [6]", "result": "inactive"}, {"measurement": "Activity", "setting": "Staphylococcus aureus [7]", "result": "inactive"}, {"measurement": "Activity", "setting": "Bacillus subtilis [8]", "result": "inactive"}, {"measurement": "Activity", "setting": "Escherichia coli [9]", "result": "inactive"}, {"measurement": "Activity", "setting": "Pseudomonas aeruginosa [10]", "result": "inactive"}, {"measurement": "Activity", "setting": "Rhizomucor miehei [11]", "result": "inactive"}, {"measurement": "Activity", "setting": "Candida albicans [12]", "result": "inactive"}]}, {"compound": "CCC(=O)C(C)C(=O)C(C)(Cc1ccc(OC)c2nc3c(C(=O)O)cccc3nc12)C(=O)OC", "note": "(centres undefined)", "values": [{"measurement": "zone of inhibition at 24 µg/disc", "setting": "Staphylococcus aureus [1]; read-out: IZ", "result": 14, "unit": "mm"}, {"measurement": "Activity", "setting": "Bacillus subtilis [2]", "result": "inactive"}, {"measurement": "inhibition zone (IZ)", "setting": "Escherichia coli [3]", "result": "inactive"}, {"measurement": "Activity", "setting": "Pseudomonas aeruginosa [4]", "result": "inactive"}, {"measurement": "Activity", "setting": "Rhizomucor miehei [5]", "result": "inactive"}, {"measurement": "Activity", "setting": "Candida albicans [6]", "result": "inactive"}, {"measurement": "Activity", "setting": "Staphylococcus aureus [7]", "result": "inactive"}, {"measurement": "Activity", "setting": "Bacillus subtilis [8]", "result": "inactive"}, {"measurement": "Activity", "setting": "Escherichia coli [9]", "result": "inactive"}, {"measurement": "Activity", "setting": "Pseudomonas aeruginosa [10]", "result": "inactive"}, {"measurement": "Activity", "setting": "Rhizomucor miehei [11]", "result": "inactive"}, {"measurement": "Activity", "setting": "Candida albicans [12]", "result": "inactive"}]}]}
